{"data": "Measurements collected from several papers", "read-out": "cell growth or viability", "note": "Protocols differ between the studies behind these lines."}
{"Compound": "Cc1cc(-c2ccc(/N=N/c3ccc4c(S(=O)(=O)O)cc(S(=O)(=O)O)c(N)c4c3O)c(C)c2)ccc1/N=N/c1ccc2c(S(=O)(=O)O)cc(S(=O)(=O)O)c(N)c2c1O", "cell line": "BHK-21", "assay": "CCK-8", "setting": "48 h", "quantity": "CC50", "result": "242 µM"}
{"Compound": "O=C(C1CCCCC1)N1CC(=O)N2CCc3ccccc3C2C1 (centres unmarked)", "cell line": "Vero", "assay": "MTT", "setting": "72 h", "quantity": "CC50", "result": "> 200 µM"}
{"Compound": "CNC(=N)NCCC[C@H](N)C(=O)O", "cell line": "RAW264.7", "assay": "MTT", "setting": "250 µg/mL, 24 h, LPS-stimulated", "quantity": "viability", "result": "> 85%"}
{"Compound": "NS(=O)(=O)c1ccc(-c2ccc(Nc3ccc(Cl)cc3)cc2)cc1", "cell line": "BHK-21", "assay": "MTT", "setting": "100 µM", "quantity": "viability", "result": "60%"}
{"Compound": "O=C1C(=O)c2cccnc2-c2ncccc21", "cell line": "Vero", "assay": "MTT", "setting": "72 h", "quantity": "CC50", "result": "> 200 µM"}
{"Compound": "CC1=NN(c2ccc(C)c(C)c2)C(=O)/C1=N\\Nc1cccc(-c2cccc(C(=O)O)c2)c1O", "cell line": "BHK-21", "assay": "CCK-8", "setting": "48 h", "quantity": "CC50", "result": "104 µM"}
{"Compound": "COc1cccc2c1C(=O)c1c(O)c3c(c(O)c1C2=O)C[C@@](O)(C(=O)CO)C[C@@H]3O[C@H]1C[C@H](N)[C@H](O)[C@H](C)O1", "cell line": "Vero", "assay": "MTT", "setting": "72 h", "quantity": "CC50", "result": "9.6 µM"}
{"Compound": "Cc1cc(C)cc(Nc2ccc(-c3ccc(S(N)(=O)=O)cc3)cc2)c1", "cell line": "BHK-21", "assay": "MTT", "setting": "100 µM", "quantity": "viability", "result": "88%"}
{"Compound": "NC(=NCc1ccccc1)NC(=O)c1nc(Cl)c(N)nc1N", "cell line": "BHK-21", "assay": "CCK-8", "setting": "48 h", "quantity": "CC50", "result": "44.5 µM"}
{"Compound": "COC(=O)c1ccc(Nc2ccc(-c3ccc(S(N)(=O)=O)cc3)cc2)cc1", "cell line": "BHK-21", "assay": "MTT", "setting": "100 µM", "quantity": "viability", "result": "68%"}
{"Compound": "Nc1nc2c(ncn2COCCO)c(=O)[nH]1", "cell line": "Vero", "assay": "MTT", "setting": "48 h", "quantity": "CC50", "result": "320 µM"}
